An excerpt weighted towards active compounds, which were near 1.3% of everything screened.
Furin inhibitor: blocks human furin protease activity; inhibition, % at 20 µM or 30 µM; P09958; actives 0.061% (n = 220,000); purified furin, fluorogenic substrate cleavage; AID 463115; in the data active = inhibition above about 25%
EP2 mod: EP2 receptor (human) modulation; actives 0.83% (n = 260,000); AID 940; P43116; EP2-expressing cells, cAMP HTRF FRET, PGE2 co-stimulation; induction, % at 25 µM;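 active = compounds whose cAMP rise, as percent of the full-agonist control response, exceeds 60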;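 also: rat C6 glioma line stably carrying human EP2 under a CMV promoter; the protocol text gives 20 µM as final concentration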
Target sequence (P43116 whole entry, looked up): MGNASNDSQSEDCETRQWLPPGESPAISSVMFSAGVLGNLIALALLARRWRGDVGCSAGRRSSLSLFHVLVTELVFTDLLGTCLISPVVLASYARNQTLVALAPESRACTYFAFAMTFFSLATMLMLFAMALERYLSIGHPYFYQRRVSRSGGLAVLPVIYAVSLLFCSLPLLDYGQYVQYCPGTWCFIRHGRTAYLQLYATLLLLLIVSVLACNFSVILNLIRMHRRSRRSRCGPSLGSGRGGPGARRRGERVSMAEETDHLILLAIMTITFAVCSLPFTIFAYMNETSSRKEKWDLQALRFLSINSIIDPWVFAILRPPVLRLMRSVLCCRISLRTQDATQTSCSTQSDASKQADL
EP2 antag: blocks the human prostaglandin E2 receptor EP2; C6 glioma cells expressing human EP2, cAMP TR-FRET; cells stimulated with saturating PGE2; inhibition, % at 25 µM; actives 0.52% (n = 260,000); AID 1422;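 active = percent inhibition above 40 after rounding to a whole number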;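 also: rat C6 glioma host cells with rolipram phosphodiesterase inhibitor present; the protocol text gives 20 µM as final concentration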
NR2E3 ag-1: activates human photoreceptor nuclear receptor NR2E3. GST-NR2E3/biotin-RetCOR TR-FRET, 1536-well. inhibition of corepressor binding, % at 4.78 µM. actives 0.12% (n = 320,000);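 active = percent inhibition above the cutoff of mean plus 3 SD of all tested compounds, set per screening campaign, cut at about 20% in these data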
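Test system: GST-NR2E3 and biotin-RetCOR proteins | Quantity: 1.35 nM GST-tagged NR2E3 final | Medium: Tris pH 7.5 | Also added: 7 nM biotin-RetCOR | Dosing: Compound at 4.8 µM, single dose | Timing: 5 h at 4 °C | Detection: Time-resolved FRET | Read-out basis: Percent inhibition | Benchmarks: Biotin wells as high control, 0.6% DMSO wells as low control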
JMJD2C inh: inhibitors of human GASC-1 (JMJD2C) demethylase; GST-JMJD2C(1-420) H3K9me3 demethylation, DELFIA europium; AID 2099; inhibition, % at 2.35 µM; actives 0.069% (n = 330,000); Q9H3R0;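 active = more than half of a compound's replicate wells show inhibition beyond 50%, single wells judged on their own value; inconclusive = some, but no more than half, of replicates pass 50% inhibition; inactive = no replicate passes 50% inhibition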;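 also: signal counts dimethyl H3K9 product captured on neutravidin plate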
Target sequence (Q9H3R0 1-420 limits assumed): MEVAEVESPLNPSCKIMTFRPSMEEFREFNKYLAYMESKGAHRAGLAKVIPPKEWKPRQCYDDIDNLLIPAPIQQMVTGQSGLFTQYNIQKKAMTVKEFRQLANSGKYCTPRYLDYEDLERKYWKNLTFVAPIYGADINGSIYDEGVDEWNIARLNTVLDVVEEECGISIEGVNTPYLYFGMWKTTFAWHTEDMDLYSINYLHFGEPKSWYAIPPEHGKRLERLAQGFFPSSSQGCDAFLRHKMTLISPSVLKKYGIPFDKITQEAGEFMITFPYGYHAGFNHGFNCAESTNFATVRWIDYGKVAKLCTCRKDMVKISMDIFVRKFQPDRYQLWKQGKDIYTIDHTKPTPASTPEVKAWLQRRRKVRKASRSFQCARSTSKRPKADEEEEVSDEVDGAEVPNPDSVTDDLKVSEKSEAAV
NR2E3 ag-2: human photoreceptor-specific nuclear receptor agonism; Q9Y5X4; CHO-S Gal4-NCOR/VP16-NR2E3 two-hybrid, luciferase; inhibition of corepressor binding, % at 3.98 µM; actives 0.35% (n = 360,000); AID 602229;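 active = inhibition above the mean of all tested compounds plus 3 SD, cut at about 70% in these data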;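 also: higher means lower luciferase signal from less NR2E3 corepressor binding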
EP2 confirm: EP2 receptor cAMP induction, counter-screens negative | actives 47% (n = 1,300) | AID 1080 | C6 glioma EP2 cells, cAMP HTRF induction; plus low (about EC15) PGE2 agonist | shares compounds with EP2 mod | calls only at 20 µM (by protocol);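 active = cAMP induction above 50% in the main assay while under 30% in all four parallel counter assays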;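 also: rat C6 glioma cells stably expressing human EP2 receptor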
Large screens that a line does not name were inactive (follow-up assays come after a bar, where shown); ! = a repeat was not active.

COc1ccc(CN(Cc2cc3cc(OC)ccc3[nH]c2=O)Cc2nnnn2C(C)(C)C)cc1	none (no result: Furin inhibitor, NR2E3 ag-1, JMJD2C inh, NR2E3 ag-2)
OCCCNc1nc(-c2ccc(Cl)cc2)nnc1-c1ccc(Br)cc1	EP2 mod 77.1 | EP2 confirm active
COc1ccc(-c2cc(C(F)(F)F)nc(NCc3ccco3)n2)cc1OC	EP2 mod 66.7 | EP2 confirm active
Nc1cc2c3c(cccc3c1)C(=O)N(CCN1CCCC1)C2=O	none
CCc1ccc(-c2csc3ncn(CC(=O)O)c(=O)c23)cc1	none (no result: Furin inhibitor, NR2E3 ag-1, JMJD2C inh, NR2E3 ag-2)
O=C(CSc1nc(Cc2ccccc2)nc2ccccc12)c1ccc2c(c1)OCCO2	EP2 mod 66.2 | EP2 confirm active
Cc1cc2oc(=O)cc(COC(=O)c3n[nH]c4ccccc34)c2cc1C	none (no result: EP2 antag)
CCOc1cc(S(=O)(=O)NCCc2cccc(C)c2)c(OCC)cc1-n1cnnn1	EP2 mod 68.3, JMJD2C inh inconclusive | EP2 confirm inactive
CC1CCC2(OC1)OC1CC3C4CC(=O)C5=CC(=O)CCC5(C)C4CCC3(C)C1C2C (stereo unspecified)	none (no result: Furin inhibitor, NR2E3 ag-1, JMJD2C inh, NR2E3 ag-2)
Cc1noc(C)c1CSc1nc2sc3c(c2c(=O)n1C)CCCC3	EP2 mod 63.1 | EP2 confirm inactive
Cc1cc2cc(CN(Cc3nnnn3C3CCCCC3)CC3CCCO3)c(=O)[nH]c2cc1C (stereo unspecified)	EP2 mod 65.5! | EP2 confirm inactive
Cc1sc2ncnc(Sc3ccccc3C(=O)O)c2c1C	EP2 mod 72.5 | EP2 confirm inactive
[N-]=[N+]=Nc1ccc(C(=O)CSC[C@H](NC(=O)CC[C@H](N)C(=O)O)C(=O)NCC(=O)O)cc1	EP2 mod 81.7 (no result: Furin inhibitor, NR2E3 ag-1, JMJD2C inh, NR2E3 ag-2) | EP2 confirm active
O=c1cc(N2CCCCC2)c(-c2ccccc2)n[nH]1	none
Cc1nc2c(oc3ccc(Cl)cc32)c(=O)o1	none (no result: Furin inhibitor, NR2E3 ag-1, JMJD2C inh, NR2E3 ag-2)
Cc1ccnc(NS(=O)(=O)c2cccs2)c1	EP2 mod 82.8 | EP2 confirm inactive
CN(C)c1oc(-c2ccccc2Cl)nc1P(=O)(c1ccccc1)c1ccccc1	EP2 mod 70.6 | EP2 confirm active
Cc1nnc(NC(=O)c2c(-c3ccccc3Cl)noc2C)s1	none
C/C(=N\N=C(c1ccccc1)c1ccccc1)c1ccco1	EP2 mod 81.3 | EP2 confirm active
CCc1nc(SCC(=O)Nc2nc3c(s2)CCCC3)c2ccccc2n1	EP2 mod 86.6 | EP2 confirm inactive
CCSc1cc(N2CCOCC2)nc(-c2ccccc2)n1	EP2 mod 65.1 | EP2 confirm active
COc1ccc(-c2nnc(N3CCC(C)CC3)c3ccccc23)cc1	EP2 mod 66.4 (no result: EP2 antag) | EP2 confirm inactive
COc1ccc2c(COC(=O)c3n[nH]c4ccccc34)cc(=O)oc2c1	EP2 mod 74.5 | EP2 confirm inactive
O=c1cc(N2CCCCC2)c(-c2ccccc2)nn1Cc1ccc(Cl)cc1	none
O=C(Nc1ccc(F)cc1F)N1CCCN(c2ccc(C(F)(F)F)cn2)CC1	none
OC(COC1CCCCC1)CN1CCN(Cc2ccnc(N3CCCC3)n2)CC1 (stereo unspecified)	none (no result: Furin inhibitor, NR2E3 ag-1, JMJD2C inh, NR2E3 ag-2)
O=S1(=O)CCN(Cc2cccc(Cl)c2)CC1	EP2 mod 86.2 | EP2 confirm inactive
CCn1c2ccc(OC)cc2c2nc3ccccc3nc21	none (no result: NR2E3 ag-2) | EP2 confirm inactive
CCCSc1ncnc2sc(C)c(C)c12	none | EP2 confirm inactive
CCOc1ccc2[nH]c(=O)c(CN(CCO)C(=S)NC3CCCCC3)cc2c1	none (no result: Furin inhibitor, NR2E3 ag-1, JMJD2C inh, NR2E3 ag-2)
CN(/N=C/C=C/c1ccccc1)C1=NS(=O)(=O)c2ccccc21	EP2 mod 82.3 | EP2 confirm active
CCN(CC)CCN1C(=O)c2cccc3cc(N)cc(c23)C1=O	none | EP2 confirm inactive
Cc1cccc(C)c1NC(=O)CSc1nc(COc2ccccc2)nc2ccccc12	EP2 mod 68.8 | EP2 confirm inactive
COc1ccc(C(=O)Nc2cc(C)nn2-c2nc3ccccc3[nH]2)c(OC)c1	EP2 mod 70.3 | EP2 confirm active
COc1ccc(NC(=O)CSc2nc3ccc(C)cc3[nH]2)c(OC)c1	none (no result: Furin inhibitor, NR2E3 ag-1, JMJD2C inh, NR2E3 ag-2)
CCC(=O)OC1CC(C)N(C(=O)c2ccccc2)c2ccc(C)cc21 (stereo unspecified)	none
O=C(CSc1nnc(COc2cccc3ccccc23)n1-c1ccc(F)cc1)N1CCCC1	none (no result: Furin inhibitor, NR2E3 ag-1, JMJD2C inh, NR2E3 ag-2)
CCCCN1C(=O)/C(=C2\SC(N3CCCCC3)=NC2=O)c2ccccc21	EP2 mod 65.3 | EP2 confirm active
CCNC(=S)N1CCN(C)CC1	none (no result: Furin inhibitor, NR2E3 ag-1, JMJD2C inh, NR2E3 ag-2)
Cc1ccc2cc(CN(Cc3nnnn3C3CCCCC3)CC3CCCO3)c(=O)[nH]c2c1 (stereo unspecified)	none
O=c1c(C=NCc2ccccc2)c(NCc2ccccc2)nc2ccccn12	EP2 mod 79.9 | EP2 confirm active
CCOC(=O)C1=C(N)OC2=C(C(=O)CC(C)(C)C2)C1c1ccco1 (stereo unspecified)	none
O=C(CSc1nnc2c3c4c(sc3ncn12)CCCC4)Nc1ccccc1N1CCOCC1	none (no result: Furin inhibitor, NR2E3 ag-1, JMJD2C inh, NR2E3 ag-2)
Cc1nc(N(C)C)c2sc(=S)n(Cc3ccccc3)c2n1	EP2 mod 75.9 | EP2 confirm active
CCOC(=O)c1ccc2nc(C)c3c(c2c1)OC(C)C3 (stereo unspecified)	none
COC(=O)c1sc2nc(-c3ccccc3)c3c(c2c1N)CCCC3	EP2 mod 72.6 | EP2 confirm inactive
COc1ccccc1-c1nc2cnccn2c1NCc1ccco1	none (no result: Furin inhibitor, EP2 antag, NR2E3 ag-1, JMJD2C inh, NR2E3 ag-2)
Cc1cc(Nc2ccc(Br)cc2)n2nc(C)nc2n1	EP2 mod 87.7 | EP2 confirm inactive
Cc1c(N2C(=O)c3ccc(Br)cc3C2=O)c(=O)n(-c2ccccc2)n1C	none
COc1cc(OC)cc(C(=O)N2CCC(O)(c3cccnc3)CC2)c1	none (no result: Furin inhibitor, EP2 antag, NR2E3 ag-1, JMJD2C inh, NR2E3 ag-2)
CCOC(=O)c1ccc2nc(C(F)(F)F)[nH]c(=O)c2c1	EP2 mod 73.0 | EP2 confirm inactive
CCOC(=O)C1=C(N)OC2=C(C(=O)CC(C)(C)C2)C1c1ccc(CC)s1 (stereo unspecified)	EP2 mod 72.8 | EP2 confirm active
CCN(Cc1ccccc1)C(c1cc2cc(OC)ccc2[nH]c1=O)c1nnnn1CC1CCCO1 (stereo unspecified)	none (no result: Furin inhibitor, NR2E3 ag-1, JMJD2C inh, NR2E3 ag-2)
O=C(CCCN1C(=O)/C(=C\c2ccccc2)SC1=S)Nc1cccc(C(=O)O)c1	none (no result: Furin inhibitor, EP2 mod, EP2 antag)
CCCOc1ccccc1Cn1c(=O)oc2ccc(C)cc21	EP2 mod 83.9 | EP2 confirm active
COc1ccccc1C1(O)CCN(CC(O)c2ccc(Cl)c(Cl)c2)CC1 (stereo unspecified)	none (no result: Furin inhibitor, NR2E3 ag-1, JMJD2C inh, NR2E3 ag-2)
COC1(C)CC2C(CC1OC(=O)c1cc([N+](=O)[O-])cc([N+](=O)[O-])c1)C2(C)C (stereo unspecified)	EP2 mod 72.1 | EP2 confirm active
Cc1sc2ncnc(SCC#N)c2c1C	none
CCCCNc1nc(-c2ccccc2)c(C(=O)OCC)cc1C#N	EP2 mod 65.4 | EP2 confirm active
